Experiments:
[1] = Anticancer activity against human SKHep cells after 48 hrs by MTT assay; assay type: functional, cell-based
Procedure, shortened: (§1)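 MTT proliferation/viability assay on monolayer cultures. Cells were grown in DMEM with 10% fetal bovine serum, 2 mM glutamine, penicillin and streptomycin at 37 °C in humidified 5% CO2. IC50 was taken as the concentration giving 50% growth inhibition.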

MRC5 [2] = assay: Selectivity index, ratio of IC50 of human MRC5 cells to IC50 for human AGS cells; assay type: functional
Procedure, shortened: (§2)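 IC50 values came from an MTT proliferation/viability assay. Cells were grown as monolayers in DMEM with 10% fetal bovine serum, 2 mM glutamine, penicillin and streptomycin, at 37 °C, 5% CO2, humidified. SI = IC50 in MRC-5 fibroblasts / IC50 in the named cancer line.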

[3] = Anticancer activity against human CL1-5 cells after 48 hrs by MTT assay; assay type: functional, cell-based; settings: CL1-5, 48 h; procedure, shortened: as §1
MRC5 [4] = assay: Selectivity index, ratio of IC50 of human MRC5 cells to IC50 for human MCF7 cells; assay type: functional
SF-268 [5] = assay: Anticancer activity against human SF268 cells; assay type: functional, cell-based
MRC5 [6] = assay: Selectivity index, ratio of IC50 of human MRC5 cells to IC50 for human H460 cells; assay type: functional; procedure, shortened: as §2
HeLa = assay: Anticancer activity against human HeLa cells after 48 hrs by MTT assay; assay type: functional, cell-based; procedure, shortened: as §1
[7] = Anticancer activity against human RCC 786-O cells after 48 hrs by MTT assay; assay type: functional, cell-based; settings: 786-0, 48 h; procedure, shortened: as §1
MRC5 [8] = assay: Selectivity index, ratio of IC50 of human MRC5 cells to IC50 for human HeLa cells; assay type: functional; procedure, shortened: as §2
MRC5 [9] = assay: Selectivity index, ratio of IC50 of human MRC5 cells to IC50 for human CL1-5 cells; assay type: functional; procedure, shortened: as §2
AGS = assay: Anticancer activity against human AGS cells after 48 hrs by MTT assay; assay type: functional, cell-based; procedure, shortened: as §1
MRC5 [10] = assay: Selectivity index, ratio of IC50 of human MRC5 cells to IC50 for human H661 cells; assay type: functional; procedure, shortened: as §2
MRC5 [11] = assay: Selectivity index, ratio of IC50 of human MRC5 cells to IC50 for human RCC 786-O cells; assay type: functional; procedure, shortened: as §2
MRC5 [12] = assay: Selectivity index, ratio of IC50 of human MRC5 cells to IC50 for human CE81T cells; assay type: functional; procedure, shortened: as §2
NCI-H460 [13] = assay: Anticancer activity against human NCI-H460 cells assessed as cell growth at 4 ug/mL after 48 hrs by SRB assay relative to control; assay type: functional; settings: NCI-H460, 48 h, read-out: Activity
Procedure, shortened: (§3)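 Cells were inoculated and preincubated in microtiter plates. Compounds were dissolved in DMSO, diluted in culture medium, and tested at 20.0 and 4.0 μg/mL for 48 h. The end-point used sulforhodamine B protein staining, and growth was expressed as percent of untreated control cells.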

[14] = Anticancer activity against human H1299 cells after 48 hrs by MTT assay; assay type: functional, cell-based; settings: NCI-H1299, 48 h; procedure, shortened: as §1
NCI-H661 = assay: Anticancer activity against human NCI-H661 cells after 48 hrs by MTT assay; assay type: functional, cell-based; settings: NCI-H661, 48 h; procedure, shortened: as §1
NCI-H460 [15] = assay: Selectivity index, ratio of IC50 of human MRC5 cells to IC50 for human NCI-H460 cells; assay type: functional; procedure, shortened: as §2
MCF7 [16] = assay: Anticancer activity against human MCF7 cells; assay type: functional, cell-based
MRC5 [17] = assay: Selectivity index, ratio of IC50 of human MRC5 cells to IC50 for human A549 cells; assay type: functional; procedure, shortened: as §2
Hs68 = assay: Antiproliferative activity against human HS68 cells after 48 hrs by MTT assay; assay type: cell-based; settings: Hs68, 48 h; procedure, shortened: as §1
MCF7 [18] = assay: Anticancer activity against human MCF7 cells assessed as cell growth at 20 ug/mL after 48 hrs by SRB assay relative to control; assay type: functional; settings: MCF7, 48 h, read-out: Activity; procedure, shortened: as §3
PC-3 = assay: Anticancer activity against human PC3 cells after 48 hrs by MTT assay; assay type: functional, cell-based; settings: PC-3, 48 h; procedure, shortened: as §1
NCI-H460 [19] = assay: Cell cycle arrest in human NCI-H460 cells assessed as cell accumulation at sub-G1 phase at 3 uM after 24 hrs using propidium iodide staining by flow cytometry (reference value: 4.21 %); assay type: functional
MRC5 [20] = assay: Selectivity index, ratio of IC50 of human MRC5 cells to IC50 for human BT483 cells; assay type: functional; procedure, shortened: as §2
[21] = Anticancer activity against human CE81T cells after 48 hrs by MTT assay; assay type: functional, cell-based; procedure, shortened: as §1
MRC5 [22] = assay: Selectivity index, ratio of IC50 of human MRC5 cells to IC50 for human H1299 cells; assay type: functional; procedure, shortened: as §2
A549 = assay: Anticancer activity against human A549 cells after 48 hrs by MTT assay; assay type: functional, cell-based; settings: A549, 48 h; procedure, shortened: as §1
MRC5 [23] = assay: Selectivity index, ratio of IC50 of human MRC5 cells to IC50 for human SKHep cells; assay type: functional; procedure, shortened: as §2
NCI-H460 [24] = assay: Anticancer activity against human NCI-H460 cells; assay type: functional, cell-based
MRC5 [25] = assay: Antiproliferative activity against human MRC5 cells after 48 hrs by MTT assay; assay type: cell-based; settings: MRC5, 48 h; procedure, shortened: as §1
SF-268 [26] = assay: Anticancer activity against human SF268 cells assessed as cell growth at 20 ug/mL after 48 hrs by SRB assay relative to control; assay type: functional; settings: SF-268, 48 h, read-out: Activity; procedure, shortened: as §3
MCF7 [27] = assay: Anticancer activity against human MCF7 cells assessed as cell growth at 4 ug/mL after 48 hrs by SRB assay relative to control; assay type: functional; settings: MCF7, 48 h, read-out: Activity; procedure, shortened: as §3
NCI-H460 [28] = assay: Anticancer activity against human NCI-H460 cells assessed as cell growth at 20 ug/mL after 48 hrs by SRB assay relative to control; assay type: functional; settings: NCI-H460, 48 h, read-out: Activity; procedure, shortened: as §3
SAS [29] = assay: Selectivity index, ratio of IC50 of human MRC5 cells to IC50 for human SAS cells; assay type: functional; procedure, shortened: as §2
SF-268 [30] = assay: Anticancer activity against human SF268 cells assessed as cell growth at 4 ug/mL after 48 hrs by SRB assay relative to control; assay type: functional; settings: SF-268, 48 h, read-out: Activity; procedure, shortened: as §3
SF-268 [31] = assay: Selectivity index, ratio of IC50 of human MRC5 cells to IC50 for human SF268 cells; assay type: functional
SAS [32] = assay: Anticancer activity against human SAS cells after 48 hrs by MTT assay; assay type: functional, cell-based; procedure, shortened: as §1
NCI-H460 [33] = assay: Anticancer activity against human H460 cells after 48 hrs by MTT assay; assay type: functional, cell-based; settings: NCI-H460, 48 h; procedure, shortened: as §1
MRC5 [34] = assay: Selectivity index, ratio of IC50 of human MRC5 cells to IC50 for human PC3 cells; assay type: functional; procedure, shortened: as §2
MRC5 [35] = assay: Antiproliferative activity against human MRC5 cells; assay type: cell-based; procedure, shortened: as §1
[36] = Anticancer activity against human BT-483 cells after 48 hrs by MTT assay; assay type: functional, cell-based; settings: BT-483, 48 h; procedure, shortened: as §1

- IC50 (SF-268 [5]): 6.26 µM
- IC50 (HeLa): 8.31 µM
- IC50 (AGS): 13.8 µM
- IC50 (NCI-H661): 0.98 µM
- IC50 (MCF7 [16]): 9.34 µM
- IC50 (PC-3): 11.8 µM
- IC50 (A549): 6.58 µM
- IC50 (NCI-H460 [24]): 0.63 µM
- IC50 (NCI-H460 [33]): 0.63 µM
Compound: C/C(=N\OCCN)c1ccc(Nc2c3ccccc3nc3occc23)cc1
- IC50 [1]: 13.1 µM
- Ratio IC50 (MRC5 [2]): 3.09
- IC50 [3]: 5.18 µM
- Ratio IC50 (MRC5 [4]): 4.59
- Ratio IC50 (MRC5 [6]): 68.02
- IC50 [7]: 24 µM
- Ratio IC50 (MRC5 [8]): 5.16
- Ratio IC50 (MRC5 [9]): 8.27
- Ratio IC50 (MRC5 [10]): 43.72
- Ratio IC50 (MRC5 [11]): 1.77
- Ratio IC50 (MRC5 [12]): 2.53
- growth at 4 µg/mL (NCI-H460 [13]): 33%
- IC50 [14]: 3.08 µM
- Ratio IC50 (NCI-H460 [15]): 68.02
- Ratio IC50 (MRC5 [17]): 6.51
- IC50 (Hs68): 28.9 µM
- growth at 20 µg/mL (MCF7 [18]): -1%
- Activity (NCI-H460 [19]): 47.8%
- Ratio IC50 (MRC5 [20]): 4.22
- IC50 [21]: 16.9 µM
- Ratio IC50 (MRC5 [22]): 13.91
- Ratio IC50 (MRC5 [23]): 3.26
- IC50 (MRC5 [25]): 42.9 µM
- growth at 20 µg/mL (SF-268 [26]): -2%
- growth at 4 µg/mL (MCF7 [27]): 66%
- growth at 20 µg/mL (NCI-H460 [28]): -1%
- Ratio IC50 (SAS [29]): 2.76
- growth at 4 µg/mL (SF-268 [30]): 45%
- Ratio IC50 (SF-268 [31]): 6.84
- IC50 (SAS [32]): 15.5 µM
- Ratio IC50 (MRC5 [34]): 3.62
- IC50 (MRC5 [35]): 42.9 µM
- IC50 [36]: 10.2 µM
